# Most compounds without a hit are left out; they make up all but 1.6% or so of the library.
# p47phox inh = p47phox/p22phox peptide binding inhibitors, primary screen, biochemical, uHTS, NADPH oxidase regulatory subunit. fluorescence polarization, 2 h. actives 0.53% (n = 220,000). inhibition, % at 24.7 µM. Neutrophil cytosol factor 1 (Homo sapiens), P14598;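 active means inhibition above about 30%, limit read from the data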
# sdo1 growth = growth rescue of sdo1-depleted yeast, primary screen, S. cerevisiae, bone marrow failure model | z-score at 10 µM | actives 0.21% (n = 140,000) | S. cerevisiae sdo1-depleted JHY4D growth rescue, OD600 30 h; hits give high values; pdr5 snq2 efflux-pump mutant strain | AID 817, 2007;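 active means z-score above 3 at both the 24 hr and the 30 hr optical density reads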
# Tb hexokinase = Trypanosoma brucei hexokinase 1 inhibitors, primary screen, biochemical, G6PDH-coupled NADH absorbance, MLSCN library; hexokinase 1 [Trypanosoma brucei]; actives 0.11% (n = 220,000); AID 1430, 2008; recombinant TbHK1, G6PDH-coupled NADH A340; inhibition, % at 10 µM;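 active means inhibition of 50% or more in the single-dose primary screen; inactive means inhibition below 50%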
# Yeast growth inh = growth inhibitors of yeast BB579 in restrictive medium, primary screen, yeast lifespan-shortening project, S. cerevisiae. OD615, 48 h. actives 0.51% (n = 140,000). inhibition, % at 10 µM;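 active means inhibition above a set limit, 3 SD over the mean compound inhibition, cut at about 44% in these data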
#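 Test system: S. cerevisiae DeaD strain BB579 yeast; Medium: restrictive CSMM-D medium; Compound: one dose, 10 µM compound with 0.25% DMSO; Incubation: 4 h cell preincubation, 48 h compound exposure, 30 °C humidified; Signal: OD at 615 nm; Benchmarks: amphotericin B at 10 µg/mL as positive control.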
# Yeast life ext = compounds extending yeast replicative lifespan, primary screen, S. cerevisiae, OD615; AID 775, 2007; inhibition of the nicotinamide effect, % at 10 µM; actives 0.68% (n = 130,000); S. cerevisiae growth with nicotinamide; deaD strain in restrictive glucose medium;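 active means inhibition above a set limit, placed 3 SD over the median of all compounds, cut at about 26% in these data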
#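 Measured by: optical density (absorbance) at 615 nm; System: modified budding yeast, DeaD strain; Medium: restrictive CSMM-D dextrose medium; Timing: 4 h preincubation then 48 h treatment at 30 °C.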
# RBBP9 inhibitor = human RBBP9 inhibitors, primary screen, biochemical, fluorescence polarization, FP-Rh probe, HTS | Serine hydrolase RBBP9 (Homo sapiens), O75884 | recombinant RBBP9 | inhibition, % at 7.94 µM | actives 0.2% (n = 220,000);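 active means inhibition above the campaign mean of all tested compounds plus 3 SD, cut at about 14% in these data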
# Target sequence (O75884 whole entry, looked up): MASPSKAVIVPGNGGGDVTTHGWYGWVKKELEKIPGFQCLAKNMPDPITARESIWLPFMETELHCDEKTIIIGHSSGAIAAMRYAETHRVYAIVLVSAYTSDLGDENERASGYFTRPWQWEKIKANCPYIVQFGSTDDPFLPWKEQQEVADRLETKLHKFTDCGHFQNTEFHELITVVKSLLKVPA
#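 Controls: DMSO-treated enzyme wells and wells lacking RBBP9 | Material: RBBP9 protein | Technique: Fluorescence polarization | Replication: Single well per compound, no replicates | Buffer or medium: Tris-NaCl-Pluronic buffer, pH 8.0 | Timing: 30 min compound preincubation, 45 min probe labeling, 25 °C | Read-out basis: Percent inhibition from mP, scaled between DMSO and no-protein wells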
# RBBP9 confirm = human RBBP9 inhibitors, retest, confirmation, biochemical, fluorescence polarization, FP-Rh probe, triplicate; shares compounds with RBBP9 inhibitor; recombinant RBBP9; inhibition, % at 7.94 µM; actives 36% (n = 410); AID 1537, 2009;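 active means inhibition above the hit cutoff derived for the primary screen, cut at about 15% in these data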
# Numbers stand for hits; n = inactive; x = no result given.
SMILES,p47phox inh,sdo1 growth,Tb hexokinase,Yeast growth inh,Yeast life ext,RBBP9 inhibitor,RBBP9 confirm
CCCCCCn1ccc(=N)cc1,n,n,n,n,n,n,x
Cc1nc2ccccc2nc1OCc1cccc([N+](=O)[O-])c1,n,x,n,x,x,n,x
COC(=O)c1ccc(NC(=S)Nc2ccccc2)cc1,n,n,n,n,n,n,x
CC(C1CCN(Cc2nc(C3CC3)no2)CC1)N1CCOCC1 (stereo not drawn),n,x,n,x,x,n,x
Cc1cc(O)c(-c2cc(O)c(C)cc2O)cc1O,n,x,n,x,x,47,73
O=C(c1ccc(OC2CCN(C(=O)C3CC3)CC2)cc1)N(CCO)Cc1ccccc1,n,x,n,x,x,n,x
Cc1nn(Cc2ccccc2)c(Cl)c1/C=C/C(=O)OC(C)C(=O)N1CCCC1 (stereo not drawn),n,x,n,x,x,n,x
O=[N+]([O-])c1ccc(Cl)c(C2Nc3cccc4cccc(c34)N2)c1,n,n,n,n,n,35,37
CCS(=O)(=O)c1nc(S(=O)(=O)c2ccc(Cl)cc2)c(NCCOC)s1,n,x,n,x,x,n,x
Cc1cccc(-n2c(SCC(=O)NCc3ccc4c(c3)OCO4)nc3ccccc3c2=O)c1,n,n,n,n,n,n,x
CC(=O)C(=Nc1ccc(Cl)cc1Cl)NNc1cccc(Cl)c1,n,n,n,n,n,32,n
COCC(=O)N(C)c1nnc(-c2ccccn2)s1,n,n,n,n,n,n,x
CC1=CC(C)(C)N(S(=O)(=O)c2ccc(C)cc2)c2cc(C)ccc21,n,n,n,n,n,21,n
O=C(c1cccc(Oc2ccccc2)c1)N1CCN(c2ccccn2)CC1,n,x,n,x,x,n,x
CCc1nnc(NC(=O)C2=CCN(S(=O)(=O)c3ccccc3)CC2)s1,n,x,n,x,x,n,x
Cc1nn(-c2ccccc2)nc1C(=O)c1c(C)[nH]n(-c2ccccc2)c1=O,n,x,n,x,x,15,n
CCOC(=O)c1nn(-c2ccc(C)c(C)c2)c(=O)c2c(N)scc12,n,n,n,n,n,18,38
CCSc1c(C(=O)NC)ccc2c1C(=O)c1ccccc1C2=O,n,n,n,n,n,n,x
O=C(Cn1cc([N+](=O)[O-])cn1)Nc1nccs1,n,x,n,x,x,n,x
Cc1cc(C)nc(SCc2ccc(C(=O)O)o2)n1,n,n,n,n,n,15,n
COc1ccc(-n2c(Cc3cccn3C)nnc2SCC(=O)NC2CCCC2)cc1,n,n,n,n,n,19,n
Cc1c(C(=O)O)sc(S(=O)(=O)N2CCNCC2)c1C(=O)O,n,x,n,x,x,19,n
COc1ccc(-c2cc3ccccc3[nH]2)cc1,n,x,n,x,x,17,n
O=[N+]([O-])c1ccccc1C1Nc2cccc3cccc(c23)N1,n,n,n,n,n,32,27
Cc1cc(C)cc(-n2c(SC(C)C(=O)NCc3ccc4c(c3)OCO4)nc3ccccc3c2=O)c1 (stereo not drawn),n,n,n,n,n,21,n
SMILES,p47phox inh,sdo1 growth,Tb hexokinase,Yeast growth inh,Yeast life ext,RBBP9 inhibitor,RBBP9 confirm
Cc1cc([N+](=O)[O-])nn1CC(=O)Nc1cccc2nonc12,n,x,n,x,x,n,x
CCCN(CC#CC(O)(c1ccccc1)c1cccnc1)CCC (stereo not drawn),n,x,n,x,x,22,n
Oc1ccc(-c2cnns2)c(O)c1,n,n,n,n,n,41,56
CCC(C)(C)NC(=O)/C=C/c1cccs1,n,n,n,n,n,18,n
O=C(Cc1cccs1)Nc1ccccc1NC(=O)Cc1cccs1,n,n,n,n,n,15,n
CCN(CC)S(=O)(=O)c1cccc(C(=O)Nc2ccc3c(c2)OCO3)c1,n,x,n,x,x,n,x
CCc1ccc(NSc2ccccc2[N+](=O)[O-])cc1,n,n,n,n,n,16,n
O=C(NNC(=O)c1cc(O)c(O)c(O)c1)NC1CCCCC1,n,n,n,n,n,14,23

# Screens: PubChem, several laboratories
